≈ marks a conversion by molar mass, not a printed value. Positions of bridges follow the written chain, without caps; N, C: chain ends. Non-standard residues stand in square brackets, D forms with d. Residues, ends and D or L forms follow the SMILES beside them. ξ: configuration not given here. *: point of attachment. Octanoyl(7-Me) = CC(C)CCCCCC(=O)*; Hexanoyl(4ξ-Me) = CCC(C)CCC(=O)*; dOrn = NCCC[C@@H](N)C(=O)O; X1 = CC[C@H](C)CCCCC(=O)*; Orn = NCCC[C@H](N)C(=O)O; Dab = NCC[C@H](N)C(=O)O
Assays:
Format in all cases: functional
Escherichia coli [1] = assay: Antibacterial activity against Escherichia coli ATCC 25922 assessed as inhibition of bacterial growth incubated for 24 hrs by multiplate photometer method
Staphylococcus aureus [2] = assay: Antibacterial activity against Staphylococcus aureus ATCC 29213 assessed as inhibition of bacterial growth incubated for 18 hrs by CLSI protocol based method
Outline: (§1)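 CLSI broth microdilution in cation-adjusted Mueller Hinton broth, in polypropylene plates. Bacteria were grown at 37 °C with shaking (200 rpm) for 8 h, then diluted into fresh medium and added to the wells. Compounds were tested as twofold dilutions from 64 to 0.25 μM (final), in triplicate, with growth and sterility controls. Plates were incubated at 37 °C with shaking. MIC is the lowest concentration with no growth, consistent across three biological replicates.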

Staphylococcus aureus [3] = assay: Antibacterial activity against methicillin-resistant Staphylococcus aureus assessed as inhibition of bacterial growth incubated for 24 hrs by multiplate photometer method
Escherichia coli [4] = assay: Antibacterial activity against Escherichia coli ATCC 25922 assessed as inhibition of bacterial growth incubated for 18 hrs by CLSI protocol based method; outline: as §1

| Structure (SMILES) | MIC (Escherichia coli [1]) | MIC (Staphylococcus aureus [2]) | MIC (Staphylococcus aureus [3]) | MIC (Escherichia coli [4]) |
| --- | --- | --- | --- | --- |
| CC[C@H](C)CCCCC(=O)N[C@@H](CCN)C(=O)N[C@H](C(=O)N[C@@H](CCN)C(=O)N[C@H]1CCNC(=O)[C@H]([C@@H](C)O)NC(=O)[C@H](CCN)NC(=O)[C@H](CCN)NC(=O)[C@H](CC(C)C)NC(=O)[C@@H](Cc2ccccc2)NC(=O)[C@H](CCN)NC1=O)[C@@H](C)O (X1-[Dab]T[Dab][Dab][Dab][dF]L[Dab][Dab]T; lactam 4-C) | 1 µg/mL (≈ 0.831 µM) | > 64 µg/mL | 32 µg/mL (≈ 26.6 µM) | 0.3 µg/mL (≈ 0.249 µM) |
| CCC(C)CCC(=O)N[C@H](CC(N)=O)C(=O)N[C@H](Cc1ccc(O)cc1)C(=O)N[C@H](Cc1c[nH]c2ccccc12)C(=O)N[C@H](CCCN)C(=O)N[C@@H](CCCN)C(=O)NCC(=O)N[C@H](CCCN)C(=O)N[C@@H](Cc1c[nH]c2ccccc12)C(=O)N[C@@H]1C(=O)N[C@@H]([C@@H](C)CC)C(=O)NCC(=O)N[C@@H](CO)C(=O)O[C@@H]1C (some centres undefined) ({Hexanoyl(4ξ-Me)}-[dN][dY][dW][dOrn][Orn]G[dOrn]WTIGS; ester 9-C) | 2 µg/mL (≈ 1.32 µM) | > 64 µg/mL | > 64 µg/mL | 2 µg/mL (≈ 1.32 µM) |
| CC[C@H](C)[C@@H]1NC(=O)[C@@H](NC(=O)[C@H](Cc2c[nH]c3ccccc23)NC(=O)[C@@H](CCCN)NC(=O)CNC(=O)[C@H](CCCN)NC(=O)[C@@H](CCCN)NC(=O)[C@@H](Cc2c[nH]c3ccccc23)NC(=O)[C@@H](Cc2ccc(O)cc2)NC(=O)[C@@H](CO)NC(=O)CCCCCC(C)C)[C@@H](C)OC(=O)CNC(=O)CNC(=O)[C@H](CC(N)=O)NC1=O ({Octanoyl(7-Me)}-[dS][dY][dW][dOrn][Orn]G[dOrn]WTINGG; ester 9-C) | 2 µg/mL (≈ 1.25 µM) | > 64 µg/mL | > 64 µg/mL | 0.25 µg/mL (≈ 0.156 µM) |
| CC1(C)S[C@@H]2[C@H](NC(=O)[C@H](N)c3ccc(O)cc3)C(=O)N2[C@H]1C(=O)O [AMOXICILLIN] |  | 3 µg/mL (≈ 8.21 µM) |  | 6 µg/mL (≈ 16.4 µM) |

Reference: ChEMBL document CHEMBL4840318, “The Total Chemical Synthesis and Biological Evaluation of the Cationic Antimicrobial Peptides, Laterocidine and Brevicidine” (2021)
